DDE Tn7 FP inh = inhibitors of Tn7 peptide binding to fibrin DD(E), primary screen, biochemical, fluorescence polarization, human fibrin, Tn7 probe | Fibrinogen beta chain (Homo sapiens), P02675 | inhibition, % at 8.3 µM | FP displacement of FITC-Tn7 peptide from fibrin DD(E); 0% = median of compound wells per plate | AID 720508, 2013 | actives 0.13% (n = 370,000);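 active = inhibition above the mean of compounds falling within the control limits plus 3 SD of them, cut at about 14% in these data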
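Assay system: Human clot-derived fibrin DD(E) complex | Buffer or medium: Tris/NaCl/CaCl2 buffer, pH 7.8 | Repeats: One replicate per compound | Benchmarks: Aha-Tn7 high control | Measure: % inhibition scaled between sample-field median and high-control FP | Schedule: 10 min plus 3 h, room temperature | Signal: Fluorescence polarization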
DDE Tn6 FP inh = inhibitors of Tn6 peptide binding to fibrin DD(E), primary screen, biochemical, fluorescence polarization, human fibrin, Tn6 probe; Fibrinogen beta chain (Homo sapiens), P02675; Fibrin DD(E) TRITC-Tn6 fluorescence polarization displacement; inhibition, % at 8.3 µM; actives 0.21% (n = 370,000);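 active = inhibition above a per-campaign cutoff: mean of compounds within control limits plus 3 SD, cut at about 15% in these data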
DNA FID counter = compounds displacing fluorescent DNA intercalator, primary screen, artefact control for HCV NS3 helicase inhibitor project, biochemical, FID fluorescence; actives 0.17% (n = 290,000); inhibition, % at 7.9 µM; DNA fluorescent intercalator displacement; AID 1845, 2009; in the data active = inhibition above about 37%;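 also: higher means more ethidium bromide displaced from hairpin DNA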
PLCb3 inh = human PLC-beta3 inhibitors, primary screen, biochemical, fluorescence; inhibition, % at 12.2 µM; AID 720704, 2013; Purified PLC-beta3, fluorogenic substrate; actives 0.18% (n = 370,000); in the data active = inhibition above about 11%
PLC-gamma1 inh = PLC-gamma1 enzyme inhibitors, primary screen, biochemical, fluorescence, purified enzyme; actives 0.84% (n = 370,000); fluorogenic substrate; AID 720700, 2013; inhibition, % at 12.2 µM; in the data active = inhibition above about 9.5%
Large screens that a line does not name were inactive; ! = a repeat was not active. This is a sample that favours compounds with a hit; in the whole collection about 1.4% have one here.

Cc1cc(C(=O)COC(=O)c2ccc[nH]c2=O)c(C)n1-c1ccccc1	none
CC(OC(=O)c1ccccc1O)C(=O)Nc1ccc(Cl)cn1 (configuration not stated)	none
O=c1ccc2cc3c4c(c2o1)CCCN4CCC3	DDE Tn7 FP inh 23
CCOC(=O)COc1ccc(S(=O)(=O)Nc2ccc3c(c2)OCO3)cc1	DNA FID counter 48.0
COc1ccc(C(=O)c2cc([N+](=O)[O-])ccc2N2CCCC2)cc1	none
CN1CCN(c2ccc(NC(=O)c3ccc(-c4ccc(Cl)cc4)o3)cc2)CC1	DNA FID counter 37.8
CC1CCCCN1S(=O)(=O)c1ccc(C(=O)N(CCCN(C)C)c2nc3ccc(Br)cc3s2)cc1 (configuration not stated)	DNA FID counter 38
CCC/C(O)=C1\C(=O)CCCC1=NCCc1ccc(OCC)c(OCC)c1	none
Cc1ccc(OCCNCc2ccccc2)c(C)c1	none
COc1ccc(C(=O)c2cc([N+](=O)[O-])ccc2N2CCN(C)CC2)cc1	DNA FID counter 40
CC(=O)NC(CCS(C)(=O)=O)C(=O)Nc1ccccc1C (configuration not stated)	none
CC1(C)Cc2c(sc(NC(=O)COc3cccc4ccccc34)c2C#N)C(C)(C)N1	none
COc1ccccc1NC(=O)COc1ccc(/C=N/NC(=O)CSCc2cc(C)cc(C)c2)cc1	none
CC(C)(C)NS(=O)(=O)c1ccc(/C=C/C(=O)O)cc1	none
Cc1c(NC(=O)CN2CC(C)OC(C)C2)c(=O)n(-c2ccccc2)n1C (configuration not stated)	PLC-gamma1 inh 14.3!
COc1ccc(C2=C(CN(C)C)C(c3ccccc3)c3ccccc3O2)cc1 (configuration not stated)	DNA FID counter 46.0!
CCC(C)N(C)Cc1cccc(C2(O)CCN(S(=O)(=O)c3ccc(F)c(C)c3)CC2)c1 (configuration not stated)	DNA FID counter 38
CCCCN(CC)CCCNC(=O)c1cn(CC)c2ccc(S(=O)(=O)N3CCc4ccccc4C3)cc2c1=O	DNA FID counter 40.6
CCOc1ccc(NC(=S)Nc2ccc3nsnc3c2)cc1	none
Cc1ccc(S(=O)(=O)CCc2nnc(NC(=O)C3CCCCC3)s2)cc1	none
CC(C)(NO)/C(=N/O)c1cccs1	PLCb3 inh 11.8
O=C(CSCc1ccc(F)cc1)Nc1ccc(F)cc1	none
CCOC(=O)c1cnc2c(C)cccc2c1NCCCN1CCOCC1	DNA FID counter 54.8
CCCN(CC(=O)Nc1cccc(Br)c1)CC(=O)Nc1ccc(F)c(F)c1F	PLCb3 inh 11.3
CCN(CC)c1ccc(C(=C2C=CC(=[N+](CC)CC)C=C2)c2ccc(N(CC)CC)cc2)cc1	DDE Tn6 FP inh 84 (no result: DNA FID counter)
C=CCOC(=O)C1=C[C@H](C(C)(C)C)[C@@H](CCCO)[C@H](OCC)O1	none (no result: DNA FID counter)
CCOc1ccc(OCc2cccc(C(=O)N3CCCC3)c2)cc1	none
COC(=O)CNC(=O)C1Cc2ccccc2CN1S(=O)(=O)c1ccc(F)cc1 (configuration not stated)	PLC-gamma1 inh 9.6
O=C(N/C(=C\c1ccc(Cl)cc1)C(=O)N1CCOCC1)c1ccc([N+](=O)[O-])cc1	PLC-gamma1 inh 15
Cc1ccc(CNC(=O)C2COc3ccccc3O2)cc1 (configuration not stated)	none
O=C1SC(SC(=Nc2ccccc2)Nc2ccccc2)C(=O)N1c1ccccc1 (configuration not stated)	PLCb3 inh 14.2
COc1ccc(S(=O)(=O)N2CCCCCC2)cc1NC(=O)CN1C(=O)CNC1=O	PLC-gamma1 inh 11.2 (no result: DNA FID counter)
CC(C)OCCCNC(=S)Nc1ccc(S(N)(=O)=O)cc1	none
O=C(COC(=O)CNC(=O)c1ccccc1F)NC1CC1	none (no result: DNA FID counter)
Cc1cc2cc(CNC(=O)c3ccc(S(=O)(=O)N4CCCCC4)cc3)ccc2n1C	DDE Tn6 FP inh 164.3
O=C(CN1C(=O)c2ccccc2C1=O)NCc1ccc(F)cc1	none
Cc1nc(SCC(C)C)[nH]c(=O)c1Cc1ccccc1	none
Cc1ccc(S(=O)(=O)NCc2ccc(C(=O)NCCN(Cc3ccccc3)C(C)C)cc2)cc1	DNA FID counter 38.9
CC1=NN(c2ccccc2)C(=O)/C1=C\c1ccc(Oc2ccc([N+](=O)[O-])cc2[N+](=O)[O-])cc1	PLC-gamma1 inh 20
O=C(Nc1ccc(Oc2ccccc2)cc1)c1csc([C@@H]2O[C@H](CO)[C@H](O)[C@H](O)[C@H]2O)n1	PLC-gamma1 inh 9.7 (no result: DNA FID counter)
O=c1cc(-c2ccccc2Cl)oc2ccc([N+](=O)[O-])c(O)c12	none
COc1cccc(C2=Cc3ccc(F)cc3C(CC(C)=O)N2c2ccc(-c3cc(OC)c(OC)c(OC)c3)cc2)c1 (configuration not stated)	none (no result: DNA FID counter)
CCN(CC)CCNC(=O)c1ccc2c(c1NCCO)C(=O)c1ccccc1C2=O	DNA FID counter 41.7
CC(=O)c1c(Cl)nc2cccc3c2c1-c1ccccc1C3=O	none
O=C(CN1C(=O)/C(=C2\SC(=S)N(CCS(=O)(=O)O)C2=O)c2ccccc21)Nc1cccc(Br)c1	DNA FID counter 58
C/C(Cl)=C/Cn1c(SCC(C)C)nc2c1c(=O)[nH]c(=O)n2C	none (no result: DNA FID counter)
COc1ccc(S(=O)(=O)N(C)C[C@H]2Oc3c(NC(=O)C4CCCCC4)cccc3C(=O)N([C@H](C)CO)C[C@@H]2C)cc1	PLC-gamma1 inh 9.6 (no result: DNA FID counter)
O=C1NC(=S)S/C1=C\c1cc(Cl)cc(Cl)c1O	DDE Tn6 FP inh 25.4 (no result: DNA FID counter)
CCN(CC)CCOC(=O)c1ccc(NC(=O)CCCN2C(=O)/C(=C/c3cccs3)SC2=S)cc1	DNA FID counter 44
CC(Sc1nnc(-c2ccccc2)c(-c2ccccc2)n1)C(=O)NCC1CCCO1 (configuration not stated)	PLC-gamma1 inh 12.2 (no result: DNA FID counter)
Cn1c(=O)c(N)c2c3c(c(Br)ccc31)C(=O)c1ccccc1-2	DDE Tn6 FP inh 16.3
CS(=O)(=O)N1CCN(C(=O)c2ccncc2)CC1	none
CCC(=O)NCCn1c(C)cc2ccccc21	none (no result: DDE Tn7 FP inh, DDE Tn6 FP inh, PLCb3 inh, PLC-gamma1 inh)
Cn1c(=O)c(NCCc2ccccc2)c2c3c(cccc31)C(=O)c1ccccc1-2	DDE Tn6 FP inh active

Screens (PubChem)
